Results reported in ChEMBL document CHEMBL4177701, “A novel series of enoyl reductase inhibitors targeting the ESKAPE pathogens, Staphylococcus aureus and Acinetobacter baumannii” (Bioorg Med Chem, 2018).
≈ marks a conversion by molar mass, not a printed value. Calls of active or inactive are those of the source. The rule behind the calls is not given here.

What was measured:
Staphylococcus aureus [1] = experiment: Antibacterial activity against Staphylococcus aureus RN4220 by microbroth dilution method; format: functional
Procedure, shortened: (§1)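 Broth microdilution MIC; reported value is mean of at least two runs, within two-fold experimental uncertainty.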

Staphylococcus aureus [2] = experiment: Antibacterial activity against Staphylococcus aureus RN4220 over-expressing FabI by microbroth dilution method; format: functional; procedure, shortened: as §1
[3] = Inhibition of Acinetobacter baumannii 2208 ATCC 19606 FabI using crotonyl-CoA as substrate in presence of NADPH/NADH after 10 mins by fluorescence assay; parameters: species or system Acinetobacter baumannii ATCC 19606 = CIP 70.34 = JCM 6841
Procedure, shortened: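 AbFabI, 200 nM, in 50 mM MES/100 mM NaCl with 200 μM NADH, 0.1 mg/mL BSA and 0.01% triton. Reaction started with 300 μM crotonyl-CoA. NADH fluorescence read at 340/460 nm. Compounds tested at 0.4 nM–200 μM. Initial 10-min slopes were compared with a DMSO no-compound control. At least two independent experiments, each in duplicate; two-fold uncertainty.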

[4] = target: T1, Enoyl-[acyl-carrier-protein] reductase [NADPH] FabI (Staphylococcus aureus) (UniProt Q6GI75); experiment: Binding affinity to Staphylococcus aureus subsp. aureus Rosenbach ATCC 43300 FabI by SPR assay
T1 sequence (whole entry): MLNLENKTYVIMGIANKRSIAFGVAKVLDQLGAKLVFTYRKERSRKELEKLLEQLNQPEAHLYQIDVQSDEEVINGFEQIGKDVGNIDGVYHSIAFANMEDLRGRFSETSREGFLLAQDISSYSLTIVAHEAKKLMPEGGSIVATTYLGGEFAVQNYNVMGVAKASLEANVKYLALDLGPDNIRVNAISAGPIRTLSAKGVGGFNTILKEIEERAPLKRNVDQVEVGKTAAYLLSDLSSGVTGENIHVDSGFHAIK

[5] = Competitive inhibition of Acinetobacter baumannii 2208 ATCC 19606 FabI using crotonyl-CoA as substrate in presence of NADPH/NADH after 10 mins by fluorescence assay; parameters: species or system Acinetobacter baumannii ATCC 19606 = CIP 70.34 = JCM 6841
Acinetobacter baumannii [6] = experiment: Synergistic antibacterial activity against Acinetobacter baumannii 2208 ATCC 19606 assessed as colistin MIC by checkerboard method; format: functional; settings: ATCC 19606 = CIP 70.34 = JCM 6841 2208
[7] = test system: Acinetobacter baumannii ATCC 19606 = CIP 70.34 = JCM 6841; experiment: Binding affinity to Acinetobacter baumannii 2208 ATCC 19606 FabI by SPR assay
Escherichia coli [8] = experiment: Antibacterial activity against Escherichia coli BW25113 harboring TolC deletion mutant by microbroth dilution method; format: functional; procedure, shortened: as §1
Escherichia coli [9] = experiment: Antibacterial activity against Escherichia coli BW25113 mutant by microbroth dilution method; format: functional; procedure, shortened: as §1
Staphylococcus aureus [10] = experiment: Antibacterial activity against methicillin-resistant Staphylococcus aureus subsp. aureus Rosenbach ATCC 43300 by microbroth dilution method; format: functional; procedure, shortened: as §1
[11] = target: T2, Enoyl-[acyl-carrier-protein] reductase [NADPH] FabI (Staphylococcus aureus, UniProt Q6GI75); experiment: Competitive inhibition of Staphylococcus aureus subsp. aureus Rosenbach ATCC 43300 FabI using crotonyl-CoA as substrate in presence of NADPH/NADH after 10 mins by fluorescence assay
T2 sequence (Q6GI75 whole entry): T1 sequence (whole entry)

Acinetobacter baumannii [12] = experiment: Antibacterial activity against Acinetobacter baumannii 2208 ATCC 19606 by microbroth dilution method; format: functional; settings: ATCC 19606 = CIP 70.34 = JCM 6841 2208
Procedure, shortened: (§2)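 Microbroth dilution MIC; each value is the mean of at least two runs, within two-fold experimental uncertainty.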

[13] = target: T2, Enoyl-[acyl-carrier-protein] reductase [NADPH] FabI; experiment: Inhibition of Staphylococcus aureus subsp. aureus Rosenbach ATCC 43300 FabI using crotonyl-CoA as substrate in presence of NADPH/NADH after 10 mins by fluorescence assay
Procedure, shortened: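 SaFabI enzyme, 300 nM, in 50 mM MES/100 mM NaCl with 200 μM NADPH, 0.1 mg/mL BSA, 0.01% triton; started with 400 μM crotonyl-CoA. NADPH fluorescence at 340/460 nm. Compounds 0.4 nM–200 μM. Slopes over first 10 min compared with DMSO control for % inhibition. At least two independent experiments, each in duplicate. Two-fold experimental uncertainty.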

Staphylococcus aureus [14] = experiment: Antibacterial activity against Staphylococcus aureus Newman by microbroth dilution method; format: functional; procedure, shortened: as §2
Acinetobacter baumannii [15] = experiment: Synergistic antibacterial activity against Acinetobacter baumannii 2208 ATCC 19606 assessed as fractional inhibitory concentration in presence of colistin by checkerboard method; format: functional, ATCC 19606 = CIP 70.34 = JCM 6841 2208
Acinetobacter baumannii [16] = experiment: Synergistic antibacterial activity against Acinetobacter baumannii 2208 ATCC 19606 in presence of colistin by checkerboard method; format: functional; settings: ATCC 19606 = CIP 70.34 = JCM 6841 2208

| Structure (SMILES) | Activity (Staphylococcus aureus [1]) | Activity (Staphylococcus aureus [2]) | IC50 [3] | Activity [4] | Ki [5] | MIC (Acinetobacter baumannii [6]) | Activity [7] | MIC (Escherichia coli [8]) | MIC (Staphylococcus aureus [2]) | MIC (Escherichia coli [9]) | MIC (Staphylococcus aureus [10]) | Ki [11] | MIC (Acinetobacter baumannii [12]) | IC50 [13] | MIC (Staphylococcus aureus [14]) | FIC (Acinetobacter baumannii [15]) | MIC (Acinetobacter baumannii [16]) | MIC (Staphylococcus aureus [1]) |
| --- | --- | --- | --- | --- | --- | --- | --- | --- | --- | --- | --- | --- | --- | --- | --- | --- | --- | --- |
| CC[C@H]1OC(=O)[C@H](C)[C@@H](O[C@H]2C[C@@](C)(OC)[C@@H](O)[C@H](C)O2)[C@H](C)[C@@H](O[C@@H]2O[C@H](C)C[C@H](N(C)C)[C@H]2O)[C@](C)(O)C[C@@H](C)C(=O)[C@H](C)[C@@H](O)[C@]1(C)O | Active | Active |  |  |  |  |  |  |  |  |  |  |  |  |  |  |  |  |
| CN(C)[C@@H]1C(O)=C(C(N)=O)C(=O)[C@@]2(O)C(O)=C3C(=O)c4c(O)cccc4[C@@](C)(O)[C@H]3C[C@@H]12 | Active | Active |  |  |  |  |  |  |  |  |  |  |  |  |  |  |  |  |
| CN[C@@H]1[C@H](O[C@H]2[C@H](O[C@H]3[C@H](O)[C@@H](O)[C@H](N=C(N)N)[C@@H](O)[C@@H]3N=C(N)N)O[C@@H](C)[C@]2(O)C=O)O[C@@H](CO)[C@H](O)[C@H]1O | Active | Active |  |  |  |  |  |  |  |  |  |  |  |  |  |  |  |  |
| O=C(N[C@H](CO)[C@H](O)c1ccc([N+](=O)[O-])cc1)C(Cl)Cl | Active | Active |  |  |  |  |  |  |  |  |  |  |  |  |  |  |  |  |
| CC(=O)Nc1ccc(/C=C/C(=O)N2CCC(c3ccc4c(c3)OCO4)C2)cn1 (racemic) |  |  | 8.5 µM | Active | 4.3 µM | 1.56 µg/mL | Active | > 200 µg/mL | > 200 µg/mL | > 200 µg/mL | > 200 µg/mL | 0.4 µM | > 200 µg/mL |  |  |  |  |  |
| CC(C)S(=O)(=O)c1ccc(CC(=O)N2CCC(c3ccc4c(c3)OCO4)C2)cc1 (racemic) |  |  | > 100 µM | Active | > 50 µM |  | Active |  | > 200 µg/mL | > 200 µg/mL | > 200 µg/mL | > 37.1 µM | > 200 µg/mL | > 100 µM |  |  |  |  |
| O=C(Cc1ccccc1Cl)N1CCC(c2nccs2)C1 (racemic) |  |  | 14 µM | Active | 7 µM | 0.39 µg/mL | Active | > 100 µg/mL | > 200 µg/mL | > 100 µg/mL | 100 µg/mL (≈ 326 µM) | 2.2 µM | > 200 µg/mL |  | 163 µM | 0.75 | 50 µg/mL |  |
| O=C(Cc1c(F)cccc1F)N1CCC(c2ccc3c(c2)OCO3)C1 (racemic) |  |  | 54 µM | Active | 27 µM |  | Active |  | > 200 µg/mL | > 200 µg/mL | > 200 µg/mL | 0.9 µM | > 200 µg/mL |  |  |  |  |  |
| CC(=O)Nc1ccc(CC(=O)N2CCC(c3nccs3)C2)cc1 (racemic) |  |  | > 100 µM | Active | > 50 µM |  | Active |  | > 200 µg/mL | > 200 µg/mL | > 200 µg/mL | > 37.1 µM | > 200 µg/mL | > 100 µM |  |  |  |  |
| CC(=O)Nc1ccc(/C=C/C(=O)N2CCC(c3nccs3)C2)cn1 (racemic) |  |  | 20 µM | Active | 10 µM | 0.39 µg/mL | Active | > 200 µg/mL |  | > 200 µg/mL | > 200 µg/mL | 1.7 µM | > 200 µg/mL |  | > 200 µg/mL | 1 | 100 µg/mL | > 200 µg/mL |
| COc1ccc(C2CCN(C(=O)Cc3ccccc3Cl)C2)cc1 (racemic) |  |  | > 200 µM | Active | > 100 µM |  | Active | > 200 µg/mL |  |  | > 200 µg/mL | 4.6 µM | > 200 µg/mL |  |  |  |  | > 200 µg/mL |
| CC(=O)Nc1ccc(/C=C/C(=O)N2CCC(c3ccccc3)C2)cn1 (racemic) |  |  | 0.47 µM | Active | 0.2 µM | 3.1 µg/mL | Active | 12.5 µg/mL (≈ 37.3 µM) | > 200 µg/mL |  | > 200 µg/mL | 0.4 µM | > 200 µg/mL |  | > 200 µg/mL |  |  | > 200 µg/mL |
| COc1ccccc1C1CCN(C(=O)Cc2ccccc2F)C1 (racemic) |  |  | 2.1 µM | Active | 1.1 µM |  | Active |  | 100 µg/mL (≈ 319 µM) | > 200 µg/mL | 100 µg/mL (≈ 319 µM) | 1.7 µM | > 200 µg/mL |  | 160 µM |  |  | 50 µg/mL (≈ 160 µM) |
| COc1ccccc1C1CCN(C(=O)Cc2cccc(F)c2F)C1 (racemic) |  |  | 7.4 µM | Active | 3.7 µM |  | Active |  | > 200 µg/mL | > 200 µg/mL | 100 µg/mL (≈ 302 µM) | 1.1 µM | > 200 µg/mL |  | 100 µg/mL |  |  | 100 µg/mL (≈ 302 µM) |
| COc1ccccc1C1CCN(C(=O)Cc2ccc(NC(C)=O)cc2)C1 (racemic) |  |  | > 100 µM | Active | > 50 µM |  | Active |  | > 200 µg/mL | > 200 µg/mL | > 200 µg/mL | > 37.1 µM | > 200 µg/mL | > 100 µM |  |  |  |  |
| COc1ccccc1C1CCN(C(=O)/C=C/c2ccc(NC(C)=O)cc2)C1 (racemic) |  |  | > 100 µM | Active | > 50 µM |  | Active |  | > 200 µg/mL | > 200 µg/mL | > 200 µg/mL | > 37.1 µM | > 200 µg/mL | > 100 µM |  |  |  |  |
| O=C(Cc1ccccc1F)N1CCC(c2ccc3c(c2)OCO3)C1 (racemic) |  |  | 32 µM | Active | 16 µM |  | Active |  | > 200 µg/mL | > 200 µg/mL | > 200 µg/mL | 1 µM | > 200 µg/mL |  |  |  |  |  |
| COc1ccc(C2CCN(C(=O)/C=C/c3ccc(NC(C)=O)nc3)C2)cc1 (racemic) |  |  | > 200 µM | Active | > 100 µM |  | Active |  | > 200 µg/mL | > 200 µg/mL |  | 1.3 µM | > 200 µg/mL | 3.6 µM |  |  |  |  |
| COc1ccc(C2CCN(C(=O)Cc3ccc(NC(C)=O)cc3)C2)cc1 (racemic) |  |  | > 100 µM | Active | > 50 µM |  | Active |  | > 200 µg/mL | > 200 µg/mL | > 200 µg/mL | > 37.1 µM | > 200 µg/mL | > 100 µM |  |  |  |  |
| CC(=O)Nc1ccc(/C=C/C(=O)N2CCC(c3ccccn3)C2)cn1 (racemic) |  |  | 7.1 µM | Active | 3.6 µM | 0.39 µg/mL | Active | > 200 µg/mL |  | > 200 µg/mL | > 200 µg/mL | 10.5 µM | > 200 µg/mL |  | > 200 µg/mL | 1 | 100 µg/mL | > 200 µg/mL |
| O=C(Cc1cccc(F)c1F)N1CCC(c2ccc3c(c2)OCO3)C1 (racemic) |  |  | 13.7 µM | Active | 6.9 µM |  | Active |  |  | > 200 µg/mL | > 200 µg/mL | 2 µM | > 200 µg/mL |  |  |  |  | > 200 µg/mL |
| CC(=O)Nc1ccc(CC(=O)N2CCC(c3ccc4c(c3)OCO4)C2)cc1 (racemic) |  |  | > 100 µM | Active | > 50 µM |  | Active |  | > 200 µg/mL | > 200 µg/mL | > 200 µg/mL | > 37.1 µM | > 200 µg/mL | > 100 µM |  |  |  |  |
